For one data set, the system named is Nakaseomyces glabratus. The data set is described as follows: Antifungal activity against Candida glabrata 537 after 24 hrs by serial dilution method. The settings on record: Nakaseomyces glabratus, 537, 24 h. Type of data set: functional. The essentials:
(§1)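 MIC by broth serial dilution per NCCLS/CLSI (M27-A3 yeasts, M38-A2 filamentous) in 96-well plates; ATCC strains plus clinical isolates; C. parapsilosis 22019 run as quality-control strain in every assay. Compounds dissolved in DMSO, serially diluted in growth medium; incubation 35 °C; MIC read at 24 h (Candida), 48 h (A. fumigatus), 72 h (C. neoformans).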

For another data set, the system named is Liver microsome. The experiment in a line: Intrinsic clearance in human liver microsomes assessed per mg of protein at 0.1 uM measured up to 60 mins by MS analysis. The settings on record: 1 h.
Data set [1] has as its system Candida albicans. The experiment in a line: Antifungal activity against Candida albicans SC5314 after 24 hrs by serial dilution method. Type of data set: functional. The settings on record: SC5314, 24 h. The essentials: as §1
A further data set deals with Cryptococcus neoformans. The data set is described as follows: Antifungal activity against Cryptococcus neoformans 32609 after 72 hrs by serial dilution method. Conditions: Cryptococcus neoformans, 32609, 72 h. In kind it is functional. The essentials: as §1
The subject of data set [2] is Candida albicans. The data set is described as follows: Antifungal activity against Candida albicans Y0109 after 24 hrs by serial dilution method. In kind it is functional. Conditions: Y0109, 24 h. In short, it runs like this:
as §1

The next data set concerns Candida parapsilosis. The data set is described as follows: Antifungal activity against Candida parapsilosis 22019 after 24 hrs by serial dilution method. The settings on record: Lodderomyces parapsilosis, 22019, 24 h. In kind it is functional. In short, it runs like this: as §1
The test system of the next data set is Aspergillus fumigatus. The data set is described as follows: Antifungal activity against Aspergillus fumigatus 7544 after 48 hrs by serial dilution method. The settings on record: Aspergillus fumigatus, 7544, 48 h. Type of data set: functional. The essentials:
as §1

Converted amounts (≈) assume the structure as drawn.

The source of these data is ChEMBL document CHEMBL3616399, “Design, synthesis, and structure-activity relationship studies of novel thienopyrrolidone derivatives with strong antifungal activity against Aspergillus fumigates” (Eur J Med Chem, 2015).

Regarding `C[C@@H](N1Cc2cc(Br)sc2C1=O)[C@](O)(Cn1cncn1)c1ccc(F)cc1F`, the MIC turned out to be 0.0625 µg/mL (≈ 0.133 µM) against Nakaseomyces glabratus; 0.0156 µg/mL (≈ 0.0332 µM) in the data set on Candida albicans [1]; 0.0625 µg/mL (≈ 0.133 µM) with Cryptococcus neoformans; 0.0156 µg/mL (≈ 0.0332 µM) in the data set with Candida albicans [2]; 0.0156 µg/mL (≈ 0.0332 µM) with Candida parapsilosis; 0.25 µg/mL (≈ 0.533 µM) with Aspergillus fumigatus. The CLH in the data set on Liver microsome stood at 5 µL/min/mg.
For the compound `COc1ccc(-c2cc3c(s2)C(=O)N([C@H](C)[C@](O)(Cn2cncn2)c2ccc(F)cc2F)C3)cn1`, the MIC against Nakaseomyces glabratus was 0.125 µg/mL (≈ 0.251 µM); against Candida albicans [1], 0.0156 µg/mL (≈ 0.0314 µM); against Cryptococcus neoformans, 0.0312 µg/mL (≈ 0.0628 µM); against Candida albicans [2] it was 0.0312 µg/mL (≈ 0.0628 µM); with Candida parapsilosis, 0.0312 µg/mL (≈ 0.0628 µM); with Aspergillus fumigatus, 8 µg/mL (≈ 16.1 µM).
Turning to `C[C@@H](N1Cc2cc(-c3ccc(F)nc3)sc2C1=O)[C@](O)(Cn1cncn1)c1ccc(F)cc1F`, the minimum inhibitory concentration (MIC) in the data set with Nakaseomyces glabratus was 1 µg/mL (≈ 2.06 µM); with Candida albicans [1], 0.125 µg/mL (≈ 0.257 µM); against Cryptococcus neoformans, 0.25 µg/mL (≈ 0.515 µM); with Candida albicans [2] it was 0.25 µg/mL (≈ 0.515 µM); against Candida parapsilosis it was 0.25 µg/mL (≈ 0.515 µM); against Aspergillus fumigatus, 8 µg/mL (≈ 16.5 µM).
For the compound `C[C@@H](N1Cc2cc(-c3cncc(F)c3)sc2C1=O)[C@](O)(Cn1cncn1)c1ccc(F)cc1F`, the MIC stood at 0.25 µg/mL (≈ 0.515 µM) with Nakaseomyces glabratus; 0.0312 µg/mL (≈ 0.0644 µM) in the data set with Candida albicans [1]; 0.0312 µg/mL (≈ 0.0644 µM) with Cryptococcus neoformans; 0.0312 µg/mL (≈ 0.0644 µM) against Candida albicans [2]; 0.0312 µg/mL (≈ 0.0644 µM) in the data set on Candida parapsilosis; 4 µg/mL (≈ 8.24 µM) in the data set on Aspergillus fumigatus.
As for `COc1ncc(-c2cc3c(s2)C(=O)N([C@H](C)[C@](O)(Cn2cncn2)c2ccc(F)cc2F)C3)cn1`, the minimal inhibitory concentration (MIC) with Nakaseomyces glabratus is 0.25 µg/mL (≈ 0.501 µM); in the data set with Candida albicans [1], 0.0625 µg/mL (≈ 0.125 µM); against Cryptococcus neoformans it was 0.0625 µg/mL (≈ 0.125 µM); against Candida albicans [2] it was 0.0625 µg/mL (≈ 0.125 µM); in the data set on Candida parapsilosis, 0.0625 µg/mL (≈ 0.125 µM); in the data set with Aspergillus fumigatus it was 4 µg/mL (≈ 8.02 µM).
Take `C[C@@H](n1cnc2cc(Cl)ccc2c1=O)[C@](O)(Cn1cncn1)c1ccc(F)cc1F` [ALBACONAZOLE]: the MIC was found to be 0.0156 µg/mL (≈ 0.0361 µM) against Nakaseomyces glabratus; 0.0078 µg/mL (≈ 0.0181 µM) in the data set with Candida albicans [1]; 0.0078 µg/mL (≈ 0.0181 µM) in the data set on Cryptococcus neoformans; 0.0156 µg/mL (≈ 0.0361 µM) with Candida albicans [2]; 0.0156 µg/mL (≈ 0.0361 µM) in the data set on Candida parapsilosis; 0.25 µg/mL (≈ 0.579 µM) in the data set with Aspergillus fumigatus.
Take `OC(Cn1cncn1)(Cn1cncn1)c1ccc(F)cc1F` [FLUCONAZOLE]: the minimal inhibitory concentration (MIC) in the data set with Nakaseomyces glabratus is 1 µg/mL (≈ 3.27 µM); against Candida albicans [1], 0.25 µg/mL (≈ 0.816 µM); against Cryptococcus neoformans it was 4 µg/mL (≈ 13.1 µM); against Candida albicans [2], 0.25 µg/mL (≈ 0.816 µM); against Candida parapsilosis it was 1 µg/mL (≈ 3.27 µM); with Aspergillus fumigatus, more than 64 µg/mL.
On to `C[C@@H](c1ncncc1F)[C@](O)(Cn1cncn1)c1ccc(F)cc1F` [VORICONAZOLE], for which the minimal inhibitory concentration (MIC) in the data set on Nakaseomyces glabratus is 0.0156 µg/mL (≈ 0.0447 µM); against Candida albicans [1], 0.0156 µg/mL (≈ 0.0447 µM); with Cryptococcus neoformans it was 0.0156 µg/mL (≈ 0.0447 µM); against Candida albicans [2], 0.0156 µg/mL (≈ 0.0447 µM); with Candida parapsilosis, 0.0156 µg/mL (≈ 0.0447 µM); with Aspergillus fumigatus, 0.25 µg/mL (≈ 0.716 µM).

As a reminder, the MIC is the lowest concentration that inhibits growth of the organism.
